Experimental data reported in ChEMBL document CHEMBL4350956, “Paired Utility of Aza-Amino Acyl Proline and Indolizidinone Amino Acid Residues for Peptide Mimicry: Conception of Prostaglandin F2α Receptor Allosteric Modulators That Delay Preterm Birth” (J Med Chem, 2019).
Calls of active or inactive are those of the source. The rule behind the calls is not given here. Non-standard residues stand in square brackets, D forms with d. Residues, ends and D or L forms follow the SMILES beside them. *: point of attachment. Pro(trans-4-F) = O=C(O)[C@@H]1C[C@@H](F)CN1; Pro(cis-4-F) = O=C(O)[C@@H]1C[C@H](F)CN1; Pro(4R-NH2) = N[C@H]1CN[C@H](C(=O)O)C1; 3Pal = N[C@@H](Cc1cccnc1)C(=O)O; β3hF = N[C@H](CC(=O)O)Cc1ccccc1; PhAc = O=C(Cc1ccccc1)*; azaGly = NNC(=O)O

What was measured:
[1] = target: Prostaglandin F2-alpha receptor (Mus musculus) (UniProt P43117); assay: Allosteric modulator activity at prostaglandin F2alpha receptor in CD-1 mouse myometrial strips assessed as inhibition of PGF2alpha- induced contraction at 1 uM pre-incubated for 20 mins followed by PGF2alpha challenge
Outline: (§1)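 Myometrial strips; baseline taken as mean tension of spontaneous contractions at start. Pretreated 20 min with modulator, then PGF2α challenge. Tension rise computed as […], X = PGF2α-induced change in mean tension (g), Y = initial reference response (g). % inhibition = (A-B)/A, A without and B with pretreatment. 5 experiments per group; means ± SEM.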

[2] = target: Prostaglandin F2-alpha receptor (Mus musculus) (UniProt P43117); assay: Allosteric modulator activity at prostaglandin F2alpha receptor in CD-1 mouse myometrial strips assessed as inhibition of PGF2alpha- induced contraction at 10 uM pre-incubated for 20 mins followed by PGF2alpha challenge; outline: as §1
Mus musculus [3] = organism: Mus musculus; assay: Inhibition of spontaneous myometrial contraction in CD-1 mouse assessed as decrease in mean tension at 10 uM; type: functional, tissue-based; conditions: Myometrium
[4] = Solubility of the compound; type: physicochemical
Mus musculus [5] = assay: Suppression of LPS-induced premature delivery in Timed-pregnant CD-1 mouse assessed as inhibition of LPS-induced myometrial contraction by measuring percentage of animals delivering at 20 mg administered subcutaneously followed by 0.1 mg, ip bolus injection on day 16 prior to LPS challenge and measured on day 17; type: functional; set-up: scale not given: the % may be the effect or the level left
Outline: (§2)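 Pregnant mice given LPS (E. coli endotoxin) intraperitoneally on gestational day 16. Test agent 20 mg/kg/day, started on day 16, before LPS; controls received saline. Delivery scored as percentage of animals delivered at 12, 15–24, 24–48 and 72 h after LPS. Average delivery time after LPS also recorded. 5–6 animals per treated group; n=10 for saline controls.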

Mus musculus [6] = assay: (§3) Suppression of LPS-induced premature delivery in Timed-pregnant CD-1 mouse assessed as inhibition of LPS-induced myometrial contraction at 20 mg administered subcutaneously followed by 0.1 mg, ip bolus injection on day 16 prior to LPS challenge and measured up to day 19; type: functional, organism-based; outline: as §2
Mus musculus [7] = assay: as §3, with “contraction by measuring time of delay in labor” for “contraction”, “(reference value: 12 hrs)” for “and measured up to day 19”; type: functional; outline: as §2
Mus musculus [8] = assay: Suppression of PGF2alpha-induced premature delivery in Timed-pregnant CD-1 mouse assessed as inhibition of PGFalpha-induced myometrial contraction by measuring time of delay in labor at 10 mg administered subcutaneously followed by 0.1 mg, ip bolus injection on day 16 prior to PGF2alpha challenge (reference value: 2 hrs); type: functional

Prostaglandin F2-alpha receptor (Mus musculus), sequence (P43117 whole entry): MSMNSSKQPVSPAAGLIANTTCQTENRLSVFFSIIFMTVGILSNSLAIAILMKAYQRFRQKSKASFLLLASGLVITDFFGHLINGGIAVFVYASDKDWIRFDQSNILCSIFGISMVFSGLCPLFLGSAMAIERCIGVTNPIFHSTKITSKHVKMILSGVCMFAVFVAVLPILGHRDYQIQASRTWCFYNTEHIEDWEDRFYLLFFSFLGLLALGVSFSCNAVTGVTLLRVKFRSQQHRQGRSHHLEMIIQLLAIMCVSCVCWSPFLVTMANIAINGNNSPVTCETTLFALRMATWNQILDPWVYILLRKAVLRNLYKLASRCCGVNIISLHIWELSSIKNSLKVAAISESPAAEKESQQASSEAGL

inhibition [1]	inhibition [2]	SMILES	also measured
inactive	inactive	O=C(O)C[C@H](Cc1ccccc1)NC(=O)[C@H](Cc1cccnc1)NC(=O)[C@@H]1CCCN1C(=O)N(Cc1ccc([N+](=O)[O-])cc1)NC(=O)Cc1ccccc1	
inactive	inactive	O=C(O)C[C@H](Cc1ccccc1)NC(=O)[C@H](Cc1cccnc1)NC(=O)[C@@H]1CCC2=C(c3ccc(OC(F)(F)F)cc3)C[C@H](NC(=O)Cc3ccccc3)C(=O)N21	inhibition (Mus musculus [3]): Active
inactive	inactive	COc1ccc(C2=C3CC[C@@H](C(=O)N[C@@H](Cc4cccnc4)C(=O)N[C@H](CC(=O)O)Cc4ccccc4)N3C(=O)[C@@H](NC(=O)Cc3ccccc3)C2)cc1	
inactive	inactive	O=C(O)C[C@H](Cc1ccccc1)NC(=O)[C@H](Cc1cccnc1)NC(=O)[C@@H]1CCCN1C(=O)N(Cc1cn(-c2ccc([N+](=O)[O-])cc2)nn1)NC(=O)Cc1ccccc1	solubility [4]: Insoluble
inactive		O=C(O)C[C@H](Cc1ccccc1)NC(=O)[C@H](Cc1cccnc1)NC(=O)[C@@H]1CCC2=CC[C@H](NC(=O)Cc3ccccc3)C(=O)N21	
		O=C(O)C[C@H](Cc1ccccc1)NC(=O)[C@H](Cc1cccnc1)NC(=O)[C@@H]1CCCN1C(=O)NNC(=O)Cc1ccccc1 (PhAc-[azaGly]P[3Pal][β3hF]-OH)	Activity (Mus musculus [5]): <20%; inhibition (Mus musculus [6]): Active; Time (Mus musculus [7]): 24 h
inactive	inactive	O=C(O)C[C@H](Cc1ccccc1)NC(=O)[C@H](Cc1cccnc1)NC(=O)[C@@H]1C[C@@H](F)CN1C(=O)NNC(=O)Cc1ccccc1 (PhAc-[azaGly][Pro(trans-4-F)][3Pal][β3hF]-OH)	
inactive	inactive	O=C(O)C[C@H](Cc1ccccc1)NC(=O)[C@H](Cc1cccnc1)NC(=O)[C@@H]1CCCN1C(=O)N(Cc1c(F)c(F)c(F)c(F)c1F)NC(=O)Cc1ccccc1	solubility [4]: Insoluble
Active	Active	O=C(O)C[C@H](Cc1ccccc1)NC(=O)[C@H](Cc1cccnc1)NC(=O)[C@@H]1C[C@H](F)CN1C(=O)NNC(=O)Cc1ccccc1 (PhAc-[azaGly][Pro(cis-4-F)][3Pal][β3hF]-OH)	
	Active	O=C(O)C[C@H](Cc1ccccc1)NC(=O)[C@H](Cc1cccnc1)NC(=O)[C@@H]1CCCN1C(=O)N(Cc1ccccc1)NC(=O)Cc1ccccc1	Activity (Mus musculus [5]): <20%; inhibition (Mus musculus [6]): Active; Time (Mus musculus [7]): 24 h
Active	Active	C#CCN(NC(=O)Cc1ccccc1)C(=O)N1C[C@H](O)C[C@H]1C(=O)N[C@@H](Cc1cccnc1)C(=O)N[C@H](CC(=O)O)Cc1ccccc1	
inactive	inactive	O=C(O)C[C@H](Cc1ccccc1)NC(=O)[C@H](Cc1cccnc1)NC(=O)[C@@H]1C[C@@H](O)CN1C(=O)NNC(=O)Cc1ccccc1	
inactive	inactive	N#Cc1ccc(C2=C3CC[C@@H](C(=O)N[C@@H](Cc4cccnc4)C(=O)N[C@H](CC(=O)O)Cc4ccccc4)N3C(=O)[C@@H](NC(=O)Cc3ccccc3)C2)cc1	
		O=C(O)C[C@H](Cc1ccccc1)NC(=O)[C@H](Cc1cccnc1)NC(=O)[C@@H]1CC[C@@H]2CC[C@H](NC(=O)Cc3ccccc3)C(=O)N21	Time (Mus musculus [8]): ≤ 42 h
inactive	inactive	O=C(O)C[C@H](Cc1ccccc1)NC(=O)[C@H](Cc1cccnc1)NC(=O)[C@@H]1C[C@@H](O)CN1C(=O)N(Cc1ccccc1)NC(=O)Cc1ccccc1	
Active	Active	O=C(O)C[C@H](Cc1ccccc1)NC(=O)[C@H](Cc1cccnc1)NC(=O)[C@@H]1CCC2=C(c3ccccc3)C[C@H](NC(=O)Cc3ccccc3)C(=O)N21	
inactive	inactive	O=C(O)C[C@H](Cc1ccccc1)NC(=O)[C@H](Cc1cccnc1)NC(=O)[C@@H]1C[C@@H](F)CN1C(=O)N(Cc1ccccc1)NC(=O)Cc1ccccc1	
inactive	inactive	C#CCN(NC(=O)Cc1ccccc1)C(=O)N1C[C@@H](O)C[C@H]1C(=O)N[C@@H](Cc1cccnc1)C(=O)N[C@H](CC(=O)O)Cc1ccccc1	
inactive	inactive	CN(C)CC#CCN(NC(=O)Cc1ccccc1)C(=O)N1CCC[C@H]1C(=O)N[C@@H](Cc1cccnc1)C(=O)N[C@H](CC(=O)O)Cc1ccccc1	

inhibition [1]	inhibition [2]	SMILES	also measured
inactive	inactive	[N-]=[N+]=Nc1ccc(CC(=O)N[C@H]2CC[C@H]3CC[C@@H](C(=O)N[C@@H](Cc4cccnc4)C(=O)N[C@H](CC(=O)O)Cc4ccccc4)N3C2=O)cc1	
inactive	inactive	O=C(O)C[C@H](Cc1ccccc1)NC(=O)[C@H](Cc1cccnc1)NC(=O)[C@@H]1C[C@H](O)[C@@H]2CC[C@H](NC(=O)Cc3ccccc3)C(=O)N12	
inactive	inactive	O=C(O)C[C@H](Cc1ccccc1)NC(=O)[C@H](Cc1cccnc1)NC(=O)[C@@H]1C[C@H](F)CN1C(=O)N(Cc1ccccc1)NC(=O)Cc1ccccc1	
Active	Active	N[C@H]1C[C@@H](C(=O)N[C@@H](Cc2cccnc2)C(=O)N[C@H](CC(=O)O)Cc2ccccc2)N(C(=O)N(Cc2ccccc2)NC(=O)Cc2ccccc2)C1	
inactive	inactive	O=C(O)C[C@H](Cc1ccccc1)NC(=O)[C@H](Cc1cccnc1)NC(=O)[C@@H]1C[C@H](O)CN1C(=O)N(Cc1ccccc1)NC(=O)Cc1ccccc1	
Active	Active	N[C@@H]1C[C@@H](C(=O)N[C@@H](Cc2cccnc2)C(=O)N[C@H](CC(=O)O)Cc2ccccc2)N(C(=O)NNC(=O)Cc2ccccc2)C1 (PhAc-[azaGly][Pro(4R-NH2)][3Pal][β3hF]-OH)	
inactive	inactive	O=C(O)C[C@H](Cc1ccccc1)NC(=O)[C@H](Cc1cccnc1)NC(=O)[C@@H]1CCCN1C(=O)N(Cc1c[nH]nn1)NC(=O)Cc1ccccc1	
inactive	inactive	Cc1ccc(-n2cc(CN(NC(=O)Cc3ccccc3)C(=O)N3CCC[C@H]3C(=O)N[C@@H](Cc3cccnc3)C(=O)N[C@H](CC(=O)O)Cc3ccccc3)nn2)cc1	
inactive	inactive	O=C(O)C[C@H](Cc1ccccc1)NC(=O)[C@H](Cc1cccnc1)NC(=O)[C@@H]1C[C@H](O)CN1C(=O)NNC(=O)Cc1ccccc1	
inactive	inactive	Nc1ccc(CC(=O)N[C@H]2CC[C@H]3CC[C@@H](C(=O)N[C@@H](Cc4cccnc4)C(=O)N[C@H](CC(=O)O)Cc4ccccc4)N3C2=O)cc1	
inactive	inactive	O=C(O)C[C@H](Cc1ccccc1)NC(=O)[C@H](Cc1cccnc1)NC(=O)[C@@H]1CCCN1C(=O)N(Cc1cn(-c2ccc(I)cc2)nn1)NC(=O)Cc1ccccc1	
inactive	inactive	O=C(O)C[C@H](Cc1ccccc1)NC(=O)[C@H](Cc1cccnc1)NC(=O)[C@@H]1C[C@@H](O)[C@H]2CC[C@H](NC(=O)Cc3ccccc3)C(=O)N21	
inactive	inactive	O=C(O)C[C@H](Cc1ccccc1)NC(=O)[C@H](Cc1cccnc1)NC(=O)[C@@H]1CCCN1C(=O)N(Cc1cn(-c2ccc(F)cc2)nn1)NC(=O)Cc1ccccc1	
inactive	inactive	O=C(O)C[C@H](Cc1ccccc1)NC(=O)[C@H](Cc1cccnc1)NC(=O)[C@@H]1CCCN1C(=O)N(Cc1cn(-c2ccccc2)nn1)NC(=O)Cc1ccccc1	
	inactive	O=C(O)C[C@H](Cc1ccccc1)NC(=O)[C@H](Cc1cccnc1)NC(=O)[C@@H]1CC[C@H]2CC[C@H](NC(=O)Cc3ccccc3)C(=O)N21	
inactive	inactive	C#CCN(NC(=O)Cc1ccccc1)C(=O)N1C[C@H](F)C[C@H]1C(=O)N[C@@H](Cc1cccnc1)C(=O)N[C@H](CC(=O)O)Cc1ccccc1	
inactive	inactive	O=C(O)C[C@H](Cc1ccccc1)NC(=O)[C@H](Cc1cccnc1)NC(=O)[C@@H]1CCCN1C(=O)N(CC#CCN1CCCCC1)NC(=O)Cc1ccccc1	
inactive	inactive	Cc1ccc(CN(NC(=O)Cc2ccccc2)C(=O)N2CCC[C@H]2C(=O)N[C@@H](Cc2cccnc2)C(=O)N[C@H](CC(=O)O)Cc2ccccc2)cc1	
inactive	inactive	C#CCN(NC(=O)Cc1ccccc1)C(=O)N1C[C@@H](F)C[C@H]1C(=O)N[C@@H](Cc1cccnc1)C(=O)N[C@H](CC(=O)O)Cc1ccccc1	
